Assay [1] addresses Tyrosine-protein kinase JAK3 (Homo sapiens) (UniProt P52333). In words: Inhibition of recombinant human JAK3 (781 to end residues) at 1 uM using GGEEEEYFELVKKKK as substrate measured after 40 mins in presence of [gamma33P]ATP by scintillation counting method relative to control.
Assay [2] has as its target Mitogen-activated protein kinase kinase kinase kinase 3 (Homo sapiens) (UniProt Q8IVH8). In words: Inhibition of recombinant human MAP4K3 (1 to 291 residues) at 1 uM using RLGRDKYKTLRQIRQ as substrate measured after 40 mins in presence of [gamma33P]ATP by scintillation counting method relative to control.
The target in assay [3] is Serine/threonine-protein kinase B-raf (Homo sapiens) (UniProt P15056). In words: Inhibition of recombinant human BRAF (416 to end residues) at 1 uM using myelin basic protein as substrate measured after 40 mins in presence of [gamma33P]ATP by scintillation counting method relative to control.
Chain of Serine/threonine-protein kinase B-raf (Homo sapiens) (P15056 whole entry): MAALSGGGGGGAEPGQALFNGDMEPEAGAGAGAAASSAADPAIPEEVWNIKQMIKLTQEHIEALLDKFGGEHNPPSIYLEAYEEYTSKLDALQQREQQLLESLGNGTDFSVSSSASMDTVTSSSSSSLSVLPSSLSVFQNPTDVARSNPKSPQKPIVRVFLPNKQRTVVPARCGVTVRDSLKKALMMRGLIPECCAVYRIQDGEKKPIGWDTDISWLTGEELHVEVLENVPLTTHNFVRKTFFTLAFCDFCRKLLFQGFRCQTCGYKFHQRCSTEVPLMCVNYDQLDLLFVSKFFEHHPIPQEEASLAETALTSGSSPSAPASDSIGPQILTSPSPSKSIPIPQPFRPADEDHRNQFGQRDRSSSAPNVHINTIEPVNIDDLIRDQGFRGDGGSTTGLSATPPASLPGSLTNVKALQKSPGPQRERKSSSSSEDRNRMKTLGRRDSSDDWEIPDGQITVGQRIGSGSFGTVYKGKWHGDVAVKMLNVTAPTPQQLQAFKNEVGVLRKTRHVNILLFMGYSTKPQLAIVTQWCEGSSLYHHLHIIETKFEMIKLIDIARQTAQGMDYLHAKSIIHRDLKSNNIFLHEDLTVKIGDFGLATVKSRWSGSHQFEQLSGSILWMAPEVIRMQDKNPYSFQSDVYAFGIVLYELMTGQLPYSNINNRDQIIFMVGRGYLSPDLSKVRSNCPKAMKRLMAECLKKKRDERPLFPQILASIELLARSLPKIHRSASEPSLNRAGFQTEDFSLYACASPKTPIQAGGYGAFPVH
Assay [4] has as its target Serine/threonine-protein kinase 3 (Homo sapiens) (UniProt Q13188). As to the kind of experiment: Inhibition of recombinant human MST2 (2 to end residues) at 1 uM using myelin basic protein as substrate measured after 40 mins in presence of [gamma33P]ATP by scintillation counting method relative to control.
Assay [5] has as its system Tyrosine-protein kinase ABL1 (Homo sapiens), P00519 [H396P]. As to the kind of experiment: Inhibition of recombinant human ABL H396P mutant (27 to end residues) at 1 uM using EAIYAAPFAKKK as substrate measured after 40 mins in presence of [gamma33P]ATP by scintillation counting method relative to control.
The target of assay [6] is Cyclin-dependent kinase 9 (Homo sapiens) (UniProt P50750). As to conditions: A549, 0.25 uM.
Chain of Cyclin-dependent kinase 9 (Homo sapiens) (P50750 whole entry, the tested form may be a part): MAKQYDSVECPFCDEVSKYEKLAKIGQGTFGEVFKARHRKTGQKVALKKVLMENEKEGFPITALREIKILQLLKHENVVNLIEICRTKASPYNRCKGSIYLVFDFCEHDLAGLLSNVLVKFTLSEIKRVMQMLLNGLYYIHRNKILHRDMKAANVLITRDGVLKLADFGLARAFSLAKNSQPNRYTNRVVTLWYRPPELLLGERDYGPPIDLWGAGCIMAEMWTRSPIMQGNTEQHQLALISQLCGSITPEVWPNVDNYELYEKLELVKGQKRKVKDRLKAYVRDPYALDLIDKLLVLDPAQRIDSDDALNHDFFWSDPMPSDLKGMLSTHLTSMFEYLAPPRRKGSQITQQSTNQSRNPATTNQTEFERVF
In assay [7] the target is Ephrin type-A receptor 5 (Homo sapiens) (UniProt P54756). As to the kind of experiment: Inhibition of recombinant human EphA5 (655 to 956 residues) at 1 uM using poly(Glu, Tyr) 4:1 as substrate measured after 40 mins in presence of [gamma33P]ATP by scintillation counting method relative to control.
For assay [8], the system named is Hepatocyte growth factor receptor (Homo sapiens), P08581 [M1250T]. In words: Inhibition of recombinant human MET A1209G/V1290L/M1268T mutant (974 to end residues) at 1 uM using KKKGQEEEYVFIE as substrate measured after 40 mins in presence of [gamma33P]ATP by scintillation counting method relative to control.
Chain of Hepatocyte growth factor receptor (Homo sapiens), P08581 [M1250T] (P08581 whole entry M1250T): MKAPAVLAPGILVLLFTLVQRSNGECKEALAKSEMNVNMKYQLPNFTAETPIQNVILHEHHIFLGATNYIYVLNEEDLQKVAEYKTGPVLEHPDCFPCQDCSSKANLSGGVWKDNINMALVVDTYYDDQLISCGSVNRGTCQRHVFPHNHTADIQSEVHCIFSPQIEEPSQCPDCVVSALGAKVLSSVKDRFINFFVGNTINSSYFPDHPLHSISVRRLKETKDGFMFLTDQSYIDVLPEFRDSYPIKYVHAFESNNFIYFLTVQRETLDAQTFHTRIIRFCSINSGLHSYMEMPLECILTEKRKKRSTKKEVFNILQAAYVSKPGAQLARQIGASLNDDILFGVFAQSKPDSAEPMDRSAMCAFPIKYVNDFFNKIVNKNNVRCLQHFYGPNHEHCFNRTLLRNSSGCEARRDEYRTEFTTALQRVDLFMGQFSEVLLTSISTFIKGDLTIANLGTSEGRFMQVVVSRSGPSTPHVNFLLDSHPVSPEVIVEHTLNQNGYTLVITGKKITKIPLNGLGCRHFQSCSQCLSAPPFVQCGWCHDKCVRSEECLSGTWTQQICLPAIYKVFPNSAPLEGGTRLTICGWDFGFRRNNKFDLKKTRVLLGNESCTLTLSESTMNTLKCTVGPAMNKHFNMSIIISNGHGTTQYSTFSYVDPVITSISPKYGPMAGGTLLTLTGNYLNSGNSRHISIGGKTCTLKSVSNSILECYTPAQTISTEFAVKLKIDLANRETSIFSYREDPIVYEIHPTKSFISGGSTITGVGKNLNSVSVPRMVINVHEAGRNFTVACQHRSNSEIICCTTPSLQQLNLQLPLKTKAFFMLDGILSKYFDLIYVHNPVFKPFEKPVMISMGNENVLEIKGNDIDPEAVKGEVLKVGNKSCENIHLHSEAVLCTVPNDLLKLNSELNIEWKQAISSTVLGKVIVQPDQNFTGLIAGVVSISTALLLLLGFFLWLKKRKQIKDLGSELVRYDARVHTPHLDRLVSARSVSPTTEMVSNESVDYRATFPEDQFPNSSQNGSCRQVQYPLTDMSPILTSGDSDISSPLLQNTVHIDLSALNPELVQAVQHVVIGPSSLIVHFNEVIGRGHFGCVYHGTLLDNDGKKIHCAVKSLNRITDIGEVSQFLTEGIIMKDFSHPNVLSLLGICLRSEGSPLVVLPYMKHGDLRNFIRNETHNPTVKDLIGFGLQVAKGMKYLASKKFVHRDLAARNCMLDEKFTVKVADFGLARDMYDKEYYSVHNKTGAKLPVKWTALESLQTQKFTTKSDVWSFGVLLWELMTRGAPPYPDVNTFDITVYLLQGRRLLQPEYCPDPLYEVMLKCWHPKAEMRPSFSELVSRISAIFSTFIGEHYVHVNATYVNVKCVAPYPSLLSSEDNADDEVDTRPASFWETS
Assay [9] addresses Serine/threonine-protein kinase haspin (Homo sapiens) (UniProt Q8TF76). As to the kind of experiment: Inhibition of recombinant human haspin (471 to end residues) at 1 uM using RARTLSFAEPG as substrate measured after 40 mins in presence of [gamma33P]ATP by scintillation counting method relative to control. The procedure, abridged:
(§1)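 Single-point inhibition at 1 µM was measured in the Eurofins KinaseProfiler panel. Values are the mean of two independent experiments.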

Assay [10] deals with Cyclin-dependent kinase 9 (Homo sapiens) (UniProt P50750). The note with it: A549, 0.25 to 1 uM.
In assay [11] the test system is NCI-H1299. As to the kind of experiment: Induction of apoptosis in human H1299 cells assessed as early apoptotic cells at 1 uM after 48 hrs by AnnexinV-FITC/PI staining-based flow cytometric analysis (reference value: 0.248%). It is filed as functional.
Assay [12] deals with Testis-specific serine/threonine-protein kinase 4 (Homo sapiens) (UniProt Q6SA08). In words: Inhibition of recombinant full-length human TSSK4 at 1 uM using KKLNRTLSFAEPG as substrate measured after 40 mins in presence of [gamma33P]ATP by scintillation counting method relative to control.
In assay [13] the target is MAP kinase-interacting serine/threonine-protein kinase 2 (Homo sapiens) (UniProt Q9HBH9). As to the kind of experiment: Inhibition of recombinant full-length human Mnk2 at 1 uM using myelin basic protein as substrate measured after 40 mins in presence of [gamma33P]ATP by scintillation counting method relative to control.
Assay [14] has as its target Casein kinase I isoform gamma-1 (Homo sapiens) (UniProt Q9HCP0). As to the kind of experiment: Inhibition of recombinant human CK1gamma1 (25 to 355 residues) at 1 uM using KRRRALS(p)VASLPGL as substrate measured after 40 mins in presence of [gamma33P]ATP by scintillation counting method relative to control. The procedure, abridged:
as §1

The subject of assay [15] is HepG2. In words: Antiproliferative activity against human HepG2 cells assessed as inhibition of cell viability at 10 uM after 72 hrs by CCK-8 assay relative to control. Format: functional. As to conditions: HepG2, 72 h. The procedure, abridged:
(§2)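 Single-concentration viability screen using CCK-8. Cells were seeded at 3000/well and treated for 72 h. A450 read after 1-4 h with reagent. Percent inhibition calculated against untreated control and blank wells as (Ac−As)/(Ac−Ab)×100%.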
For orientation: Tetrazolium assays rely on reduction of a dye to a coloured formazan, in cell work by metabolically active cells.

Assay [16] deals with Bone morphogenetic protein receptor type-1B (Homo sapiens) (UniProt O00238). As to the kind of experiment: Inhibition of recombinant human ALK6 (148 to end residues) at 1 uM using casein as substrate measured after 40 mins in presence of [gamma33P]ATP by scintillation counting method relative to control.
Chain of Bone morphogenetic protein receptor type-1B (Homo sapiens) (O00238 whole entry): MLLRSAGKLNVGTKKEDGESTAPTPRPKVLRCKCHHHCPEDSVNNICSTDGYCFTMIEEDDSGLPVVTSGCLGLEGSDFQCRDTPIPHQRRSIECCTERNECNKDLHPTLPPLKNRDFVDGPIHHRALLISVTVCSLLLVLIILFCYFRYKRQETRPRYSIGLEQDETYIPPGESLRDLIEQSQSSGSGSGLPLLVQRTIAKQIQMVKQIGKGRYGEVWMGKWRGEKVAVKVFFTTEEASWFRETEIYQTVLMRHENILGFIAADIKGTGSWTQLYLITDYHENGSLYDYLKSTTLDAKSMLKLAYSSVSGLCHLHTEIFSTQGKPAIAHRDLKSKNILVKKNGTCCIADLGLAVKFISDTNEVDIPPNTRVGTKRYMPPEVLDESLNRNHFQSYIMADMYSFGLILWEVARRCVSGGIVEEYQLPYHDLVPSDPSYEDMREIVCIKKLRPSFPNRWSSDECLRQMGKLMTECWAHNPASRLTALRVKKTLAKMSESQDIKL
The target of assay [17] is Proto-oncogene tyrosine-protein kinase receptor Ret (Homo sapiens) (UniProt P07949). In words: Inhibition of human Ret (658 to end residues) at 1 uM using KKKSPGEYVNIEFG as substrate measured after 40 mins in presence of [gamma33P]ATP by scintillation counting method relative to control. The procedure, abridged:
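Percent inhibition of kinase activity at a single compound concentration, measured by the outsourced Eurofins KinaseProfiler panel. Values are the mean of two independent experiments.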

The test system of assay [18] is NCI-H1299. As to the kind of experiment: Antitumour activity against human H1299 cells xenografted in po dosed Balb/c mouse assessed as inhibition of tumour growth after 21 days by digital caliper method. Format: functional, organism-based. The procedure, abridged:
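Female nude mice, 6-8 weeks old, injected subcutaneously with 1×10^6 H1299 cells (100 µL of a 1×10^7/mL suspension in serum-free medium). At 100-120 mm3, randomized into groups of 5. Dosed orally each day for 21 days with drug dissolved in DMSO, or with vehicle. Caliper measurements and body weight taken every other day. Volume = short²×long×0.5. Growth inhibition based on change in volume relative to vehicle. Tumours weighed at the end.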
In general terms: Xenograft models place foreign cells or tissue in a host animal.

The target of assay [19] is Inhibitor of nuclear factor kappa-B kinase subunit alpha (Homo sapiens) (UniProt O15111). In words: Inhibition of human full length recombinant IKKalpha at 1 uM using peptide as substrate incubated for 40 mins in presence of [gamma-33P]ATP at Km concentration by radiometric assay relative to control.
In assay [20] the target is CDK12/Cyclin K (Homo sapiens) (UniProt O75909+Q9NYV4). As to the kind of experiment: Inhibition of human full length recombinant CDK12/cyclinK at 1 uM using RSRSRSRSRSRSRSR as substrate incubated for 120 mins in presence of [gamma-33P]ATP at by radiometric assay relative to control. Format: protein-complex assay.
Assay [21] deals with NUAK family SNF1-like kinase 1 (Homo sapiens) (UniProt O60285). As to the kind of experiment: Inhibition of recombinant human ARK5 (2 to end residues) at 1 uM using KKKVSRSGLYRSPSMPENLNRPR as substrate measured after 40 mins in presence of [gamma33P]ATP by scintillation counting method relative to control.
The test system of assay [22] is HepG2. In words: Antiproliferative activity against human HepG2 cells assessed as inhibition of cell viability at 500 nM after 72 hrs by CCK-8 assay relative to control. Format: functional. As to conditions: HepG2, 72 h. The procedure, abridged:
as §2

The source made the active and inactive calls. The rule behind the calls is not given here.

Chain of Tyrosine-protein kinase JAK3 (Homo sapiens) (P52333 whole entry, the tested form may be a part): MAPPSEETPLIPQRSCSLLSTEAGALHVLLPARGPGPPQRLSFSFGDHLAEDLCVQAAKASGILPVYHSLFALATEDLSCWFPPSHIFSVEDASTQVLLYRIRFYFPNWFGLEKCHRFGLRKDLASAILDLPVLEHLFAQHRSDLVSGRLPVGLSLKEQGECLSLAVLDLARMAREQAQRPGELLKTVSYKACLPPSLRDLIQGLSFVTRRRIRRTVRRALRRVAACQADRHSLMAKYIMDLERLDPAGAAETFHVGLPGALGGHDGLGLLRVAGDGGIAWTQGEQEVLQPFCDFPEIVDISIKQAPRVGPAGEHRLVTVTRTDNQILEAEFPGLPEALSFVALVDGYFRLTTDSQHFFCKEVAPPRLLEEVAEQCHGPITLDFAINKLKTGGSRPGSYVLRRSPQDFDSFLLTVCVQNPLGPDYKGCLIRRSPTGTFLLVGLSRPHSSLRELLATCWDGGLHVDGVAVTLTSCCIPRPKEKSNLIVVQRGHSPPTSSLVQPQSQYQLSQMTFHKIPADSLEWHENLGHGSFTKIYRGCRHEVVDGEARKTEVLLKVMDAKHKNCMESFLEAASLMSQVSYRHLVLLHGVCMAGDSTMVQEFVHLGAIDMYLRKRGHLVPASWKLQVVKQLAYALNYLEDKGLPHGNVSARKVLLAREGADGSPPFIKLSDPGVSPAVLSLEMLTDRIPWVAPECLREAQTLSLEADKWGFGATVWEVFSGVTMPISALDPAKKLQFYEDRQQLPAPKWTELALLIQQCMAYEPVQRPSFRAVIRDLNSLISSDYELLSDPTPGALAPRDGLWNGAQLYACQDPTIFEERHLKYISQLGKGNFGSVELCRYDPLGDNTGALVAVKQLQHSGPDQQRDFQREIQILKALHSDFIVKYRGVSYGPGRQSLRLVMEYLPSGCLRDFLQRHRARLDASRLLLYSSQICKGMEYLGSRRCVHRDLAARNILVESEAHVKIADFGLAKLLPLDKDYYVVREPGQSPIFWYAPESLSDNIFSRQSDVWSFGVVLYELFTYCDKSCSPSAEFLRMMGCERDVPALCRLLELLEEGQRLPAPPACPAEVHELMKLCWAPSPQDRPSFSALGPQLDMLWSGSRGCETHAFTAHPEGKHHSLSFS
Chain of Serine/threonine-protein kinase haspin (Homo sapiens) (Q8TF76 whole entry): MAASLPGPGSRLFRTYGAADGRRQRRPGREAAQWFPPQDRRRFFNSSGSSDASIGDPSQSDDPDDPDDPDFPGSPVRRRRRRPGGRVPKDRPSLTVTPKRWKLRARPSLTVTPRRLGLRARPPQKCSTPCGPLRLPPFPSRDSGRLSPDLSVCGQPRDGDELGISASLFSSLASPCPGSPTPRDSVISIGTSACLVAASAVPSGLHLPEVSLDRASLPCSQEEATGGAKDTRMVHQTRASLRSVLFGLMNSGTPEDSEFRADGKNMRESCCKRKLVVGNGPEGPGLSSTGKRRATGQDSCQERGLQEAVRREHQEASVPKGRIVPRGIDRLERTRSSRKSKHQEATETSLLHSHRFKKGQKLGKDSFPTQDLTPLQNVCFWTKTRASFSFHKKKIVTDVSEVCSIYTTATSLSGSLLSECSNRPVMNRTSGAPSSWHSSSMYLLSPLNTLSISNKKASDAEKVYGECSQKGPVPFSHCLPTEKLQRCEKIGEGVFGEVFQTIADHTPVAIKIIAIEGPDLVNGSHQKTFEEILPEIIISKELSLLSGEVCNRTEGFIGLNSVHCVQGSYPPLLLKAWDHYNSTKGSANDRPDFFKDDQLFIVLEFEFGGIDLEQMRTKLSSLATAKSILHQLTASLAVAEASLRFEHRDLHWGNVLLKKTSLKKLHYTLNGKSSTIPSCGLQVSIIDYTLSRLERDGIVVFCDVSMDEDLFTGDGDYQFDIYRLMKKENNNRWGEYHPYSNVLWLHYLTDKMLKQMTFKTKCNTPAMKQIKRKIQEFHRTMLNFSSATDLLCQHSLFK

Take `CN(C)C(=O)c1cc2cnc(Nc3ccc(NC(=O)CCCCCCCN=C=S)cc3)nc2n1C1CCCC1`: the inhibition (as a rule, the drop in the measured response relative to a control, in per cent) in [1] turned out to be 83%; in assay [2], 95%; in [3], 34%; in assay [4], 43%; in assay [5] it was 35%; in assay [7], 6%. In addition, the inhibition is 60% in [8]; 11% in [9]; -7% in assay [12]; 68% in assay [13]; 11% in assay [14]; -1% in assay [16]. The inhibition in assay [17] was 55%; in assay [19], -1%; in assay [20] it was 45%; in [21], 79%. Further, the inhibition result in assay [6] and in assay [10] was “Active” throughout. In addition, the Activity in the assay on NCI-H1299 [11] is 2.28%. The inhibition at 10 µM with HepG2 [15] was found to be 76%. Besides, the TGI entry with NCI-H1299 [18] was “Dose-dependent effect”. In addition, the inhibition at 0.5 µM with HepG2 [22] amounted to 23%.

For the origin of these results see ChEMBL document CHEMBL4376814, “Novel cyclin-dependent kinase 9 (CDK9) inhibitor with suppression of cancer stemness activity against non-small-cell lung cancer” (Eur J Med Chem, 2019).
